Laboratory results: ChEMBL document CHEMBL4229344 (Eur J Med Chem, 2018)

Columns and labels:
[1] = target: Calcium/calmodulin-dependent protein kinase kinase 1 (Homo sapiens) (UniProt Q8N5S9); experiment: Binding affinity to wild-type human partial length CAMKK1 (R65 to E414 residues) expressed in bacterial expression system assessed as residual binding level at 1 uM by Kinomescan method relative to control
Outline: (§1)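 Kinome-wide competition binding screen against a panel of 468 purified kinases/mutants, with the test compound at a single concentration of 1 μM. Read-out is the relative binding activity of each kinase in the presence of compound.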

[2] = target: Non-receptor tyrosine-protein kinase TYK2 (Homo sapiens) (UniProt P29597); experiment: Binding affinity to wild-type human partial length TYK2 JH2 pseudokinase domain (G556 to D888 residues) expressed in mammalian expression system assessed as residual binding level at 1 uM by Kinomescan method relative to control
Non-receptor tyrosine-protein kinase TYK2 (Homo sapiens), sequence (P29597 whole entry, the tested form may be a part): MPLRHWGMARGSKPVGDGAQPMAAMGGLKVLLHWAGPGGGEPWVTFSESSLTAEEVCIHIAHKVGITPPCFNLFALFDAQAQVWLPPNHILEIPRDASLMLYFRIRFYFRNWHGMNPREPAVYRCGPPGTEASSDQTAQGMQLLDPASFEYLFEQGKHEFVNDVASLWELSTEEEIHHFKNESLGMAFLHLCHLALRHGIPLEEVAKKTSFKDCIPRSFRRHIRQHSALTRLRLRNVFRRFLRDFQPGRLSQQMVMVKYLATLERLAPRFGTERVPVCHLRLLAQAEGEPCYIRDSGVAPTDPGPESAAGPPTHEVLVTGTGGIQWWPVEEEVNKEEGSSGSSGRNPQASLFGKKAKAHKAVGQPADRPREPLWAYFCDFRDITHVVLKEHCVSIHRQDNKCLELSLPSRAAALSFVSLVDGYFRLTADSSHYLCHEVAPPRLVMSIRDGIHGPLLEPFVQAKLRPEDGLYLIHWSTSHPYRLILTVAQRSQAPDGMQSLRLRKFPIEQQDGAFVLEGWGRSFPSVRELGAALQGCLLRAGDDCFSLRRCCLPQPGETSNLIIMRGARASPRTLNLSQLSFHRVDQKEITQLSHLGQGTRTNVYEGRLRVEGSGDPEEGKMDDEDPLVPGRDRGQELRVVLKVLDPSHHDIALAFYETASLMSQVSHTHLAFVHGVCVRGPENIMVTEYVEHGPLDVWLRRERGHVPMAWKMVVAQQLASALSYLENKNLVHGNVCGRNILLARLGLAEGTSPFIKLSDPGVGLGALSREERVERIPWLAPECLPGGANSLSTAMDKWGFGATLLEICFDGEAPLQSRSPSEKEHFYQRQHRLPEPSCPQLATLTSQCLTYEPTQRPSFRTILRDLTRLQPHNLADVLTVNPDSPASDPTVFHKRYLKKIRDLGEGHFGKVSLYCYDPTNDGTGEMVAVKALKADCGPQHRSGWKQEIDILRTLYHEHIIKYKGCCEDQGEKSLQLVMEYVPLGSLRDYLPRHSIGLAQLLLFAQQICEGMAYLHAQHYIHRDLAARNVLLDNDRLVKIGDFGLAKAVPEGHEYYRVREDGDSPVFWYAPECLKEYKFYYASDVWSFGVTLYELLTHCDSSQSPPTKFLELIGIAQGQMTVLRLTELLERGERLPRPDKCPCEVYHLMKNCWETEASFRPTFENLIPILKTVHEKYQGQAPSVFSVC

[3] = target: cGMP-dependent protein kinase 1 (Homo sapiens) (UniProt Q13976); experiment: Binding affinity to wild-type human partial length PRKG1 (L339 to F686 residues) expressed in bacterial expression system assessed as residual binding level at 1 uM by Kinomescan method relative to control
[4] = AUC (0 to infinity) in Sprague-Dawley rat at 10 mg/kg, po; assay type: ADME, organism-based; parameters: dose 10 mg/kg, route oral, time infinity; conditions: in vivo
Outline: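 Male Sprague-Dawley rats (6–8 weeks) fasted overnight, dosed IV or orally; compound dissolved in 5% DMSO/40% PEG400/55% saline (dosing solution 1 mg/mL). Blood (~0.2 mL) from jugular vein into heparin; IV sampling 1 min–8 h, oral 5 min–24 h. Plasma separated by centrifugation at 2–8 °C, stored at −80 °C until analysis.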

[5] = target: Tyrosine-protein kinase Fes/Fps (Homo sapiens) (UniProt P07332); experiment: Binding affinity to wild-type human partial length FES (I527 to R822 residues) expressed in bacterial expression system assessed as residual binding level at 1 uM by Kinomescan method relative to control
[6] = target: Non-receptor tyrosine-protein kinase TYK2 (Homo sapiens) (UniProt P29597); experiment: Binding affinity to wild-type human partial length TYK2 JH1 catalytic domain (V877 to C1187 residues) expressed in mammalian expression system assessed as residual binding level at 1 uM by Kinomescan method relative to control
[7] = target: cAMP-dependent protein kinase catalytic subunit beta (Homo sapiens) (UniProt P22694); experiment: Binding affinity to wild-type human full length PKAC-beta (M1 to F351 residues) expressed in bacterial expression system assessed as residual binding level at 1 uM by Kinomescan method relative to control
Outline: (§2)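 Single-concentration KINOMEscan (DiscoverX) binding screen at 1 μM against a panel of 468 purified kinases and mutants. The read-out is binding relative to control.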

[8] = target: Dual specificity protein kinase CLK2 (Homo sapiens) (UniProt P49760); experiment: Binding affinity to wild-type human partial length CLK2 (D144 to R498 residues) expressed in bacterial expression system assessed as residual binding level at 1 uM by Kinomescan method relative to control; outline: as §1
[9] = target: Ribosomal protein S6 kinase alpha-2 (Homo sapiens) (UniProt Q15349); experiment: Binding affinity to wild-type human partial length N-terminal RSK3 kinase domain 1 (M1 to Q385 residues) expressed in bacterial expression system assessed as residual binding level at 1 uM by Kinomescan method relative to control
[10] = target: Cyclin-dependent kinase 13 (Homo sapiens) (UniProt Q14004); experiment: Binding affinity to wild-type human partial length CDC2L5 (H675 to S1054 residues) expressed in mammalian expression system assessed as residual binding level at 1 uM by Kinomescan method relative to control
Cyclin-dependent kinase 13 (Homo sapiens), sequence (Q14004 whole entry, looked up, the tested form may be a part): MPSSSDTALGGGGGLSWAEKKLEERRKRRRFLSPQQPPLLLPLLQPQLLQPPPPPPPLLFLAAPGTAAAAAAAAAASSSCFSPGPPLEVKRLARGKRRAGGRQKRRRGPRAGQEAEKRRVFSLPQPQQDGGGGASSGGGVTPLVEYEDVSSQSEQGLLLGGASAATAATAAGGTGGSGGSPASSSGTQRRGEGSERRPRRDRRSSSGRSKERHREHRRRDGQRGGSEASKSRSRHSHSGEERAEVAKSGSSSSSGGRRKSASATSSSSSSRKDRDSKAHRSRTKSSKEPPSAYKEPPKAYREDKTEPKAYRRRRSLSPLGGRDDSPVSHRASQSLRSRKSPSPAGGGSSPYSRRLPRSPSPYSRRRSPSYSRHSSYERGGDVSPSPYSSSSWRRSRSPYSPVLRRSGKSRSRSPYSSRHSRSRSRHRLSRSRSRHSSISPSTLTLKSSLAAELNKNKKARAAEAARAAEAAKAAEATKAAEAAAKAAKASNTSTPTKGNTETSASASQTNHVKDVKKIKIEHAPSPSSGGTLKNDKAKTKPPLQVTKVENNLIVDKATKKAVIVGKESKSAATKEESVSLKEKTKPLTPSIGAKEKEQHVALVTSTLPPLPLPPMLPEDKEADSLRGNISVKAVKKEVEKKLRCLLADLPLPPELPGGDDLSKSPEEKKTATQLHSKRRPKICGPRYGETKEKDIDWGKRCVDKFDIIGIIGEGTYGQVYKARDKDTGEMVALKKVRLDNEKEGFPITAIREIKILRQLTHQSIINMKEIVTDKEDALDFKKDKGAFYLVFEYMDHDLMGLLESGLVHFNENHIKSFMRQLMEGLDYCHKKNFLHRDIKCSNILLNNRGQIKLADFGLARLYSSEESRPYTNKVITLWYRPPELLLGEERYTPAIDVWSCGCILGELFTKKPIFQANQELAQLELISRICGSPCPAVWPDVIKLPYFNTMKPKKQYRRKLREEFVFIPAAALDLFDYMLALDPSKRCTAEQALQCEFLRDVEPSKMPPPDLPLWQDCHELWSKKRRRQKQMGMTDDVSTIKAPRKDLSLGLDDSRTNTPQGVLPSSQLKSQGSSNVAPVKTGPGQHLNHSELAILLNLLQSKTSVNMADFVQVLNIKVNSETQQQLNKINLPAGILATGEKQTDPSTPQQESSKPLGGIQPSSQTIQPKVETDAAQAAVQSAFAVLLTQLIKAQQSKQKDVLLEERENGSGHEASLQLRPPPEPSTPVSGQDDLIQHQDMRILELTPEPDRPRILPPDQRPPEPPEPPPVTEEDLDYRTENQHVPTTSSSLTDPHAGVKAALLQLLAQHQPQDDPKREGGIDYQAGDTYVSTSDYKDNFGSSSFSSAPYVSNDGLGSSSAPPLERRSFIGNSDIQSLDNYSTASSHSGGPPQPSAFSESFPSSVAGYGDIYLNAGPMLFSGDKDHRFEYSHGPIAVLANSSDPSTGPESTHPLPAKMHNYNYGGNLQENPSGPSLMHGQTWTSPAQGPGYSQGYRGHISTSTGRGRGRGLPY

[11] = target: Bone morphogenetic protein receptor type-2 (Homo sapiens) (UniProt Q13873); experiment: Binding affinity to wild-type human partial length BMPR2 (R179 to Q526 residues) expressed in mammalian expression system assessed as residual binding level at 1 uM by Kinomescan method relative to control; outline: as §2
[12] = target: Tyrosine-protein kinase Fgr (Homo sapiens) (UniProt P09769); experiment: Binding affinity to wild-type human partial length FGR (L233 to T529 residues) expressed in bacterial expression system assessed as residual binding level at 1 uM by Kinomescan method relative to control; outline: as §1
Tyrosine-protein kinase Fgr (Homo sapiens), sequence (P09769 2-529 limits assumed): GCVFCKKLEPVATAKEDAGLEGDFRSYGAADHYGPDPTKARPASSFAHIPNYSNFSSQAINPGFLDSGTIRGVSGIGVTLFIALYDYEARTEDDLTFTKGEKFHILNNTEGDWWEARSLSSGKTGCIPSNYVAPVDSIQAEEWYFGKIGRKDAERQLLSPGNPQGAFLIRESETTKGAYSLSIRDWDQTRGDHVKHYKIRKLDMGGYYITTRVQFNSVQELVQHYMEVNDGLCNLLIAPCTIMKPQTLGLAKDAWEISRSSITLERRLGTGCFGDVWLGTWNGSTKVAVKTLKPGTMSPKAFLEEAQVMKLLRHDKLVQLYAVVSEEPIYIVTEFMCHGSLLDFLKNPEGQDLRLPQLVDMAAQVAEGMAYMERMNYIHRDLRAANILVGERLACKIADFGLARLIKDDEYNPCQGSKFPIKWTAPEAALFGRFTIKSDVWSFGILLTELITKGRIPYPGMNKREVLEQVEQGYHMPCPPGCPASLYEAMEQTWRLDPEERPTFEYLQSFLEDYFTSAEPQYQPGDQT

[13] = target: Casein kinase I isoform epsilon (Homo sapiens) (UniProt P49674); experiment: Binding affinity to wild-type human full length CSNK1E (M1 to K416 residues) expressed in bacterial expression system assessed as residual binding level at 1 uM by Kinomescan method relative to control
Outline: (§3)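 Single-concentration (1 μM) competition-binding screen run by KINOMEscan against a panel of 468 purified kinases and mutants. The read-out is the relative binding activity of the test compound to each kinase.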

[14] = target: Vascular endothelial growth factor receptor 2 (Homo sapiens) (UniProt P35968)
Vascular endothelial growth factor receptor 2 (Homo sapiens), sequence (P35968 whole entry, the tested form may be a part): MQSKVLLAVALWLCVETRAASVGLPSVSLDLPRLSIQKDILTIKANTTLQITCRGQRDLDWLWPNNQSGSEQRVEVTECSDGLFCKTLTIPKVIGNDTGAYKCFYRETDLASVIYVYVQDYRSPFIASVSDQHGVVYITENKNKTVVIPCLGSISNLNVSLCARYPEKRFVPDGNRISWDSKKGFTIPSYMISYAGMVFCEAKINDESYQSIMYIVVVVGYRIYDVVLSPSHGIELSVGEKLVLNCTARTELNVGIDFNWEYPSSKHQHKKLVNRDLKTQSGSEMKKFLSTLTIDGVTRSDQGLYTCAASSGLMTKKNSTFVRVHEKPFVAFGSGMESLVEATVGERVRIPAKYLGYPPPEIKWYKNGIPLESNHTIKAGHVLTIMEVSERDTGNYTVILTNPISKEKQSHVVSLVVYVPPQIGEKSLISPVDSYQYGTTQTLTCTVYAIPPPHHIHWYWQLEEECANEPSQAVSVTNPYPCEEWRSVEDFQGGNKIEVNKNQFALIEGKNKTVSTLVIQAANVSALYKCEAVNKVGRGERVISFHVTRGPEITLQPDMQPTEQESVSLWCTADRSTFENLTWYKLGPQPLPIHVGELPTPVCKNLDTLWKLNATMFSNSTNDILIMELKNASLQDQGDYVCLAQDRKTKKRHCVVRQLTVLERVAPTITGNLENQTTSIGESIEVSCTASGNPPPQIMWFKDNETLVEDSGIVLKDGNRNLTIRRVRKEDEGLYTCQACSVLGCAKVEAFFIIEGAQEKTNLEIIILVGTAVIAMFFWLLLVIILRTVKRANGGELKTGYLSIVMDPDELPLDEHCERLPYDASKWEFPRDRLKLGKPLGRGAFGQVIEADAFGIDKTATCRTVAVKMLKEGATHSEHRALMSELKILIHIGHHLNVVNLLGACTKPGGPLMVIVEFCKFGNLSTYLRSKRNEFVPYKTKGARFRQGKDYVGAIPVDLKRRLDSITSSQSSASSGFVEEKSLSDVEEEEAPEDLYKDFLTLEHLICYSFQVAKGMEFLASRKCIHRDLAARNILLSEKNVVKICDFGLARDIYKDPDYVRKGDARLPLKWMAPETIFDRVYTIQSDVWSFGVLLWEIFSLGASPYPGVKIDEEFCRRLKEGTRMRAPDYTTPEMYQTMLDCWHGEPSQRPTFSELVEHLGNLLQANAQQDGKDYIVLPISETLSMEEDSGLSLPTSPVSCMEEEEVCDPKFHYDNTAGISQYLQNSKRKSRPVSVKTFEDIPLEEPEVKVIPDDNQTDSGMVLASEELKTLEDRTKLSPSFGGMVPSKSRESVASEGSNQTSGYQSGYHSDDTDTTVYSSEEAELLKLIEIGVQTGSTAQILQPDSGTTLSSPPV

[15] = target: Casein kinase II subunit alpha (Homo sapiens) (UniProt P68400); experiment: Binding affinity to wild-type human full length CSNK2A1 (M1 to Q391 residues) expressed in mammalian expression system assessed as residual binding level at 1 uM by Kinomescan method relative to control; outline: as §3
[16] = target: Epidermal growth factor receptor (Homo sapiens) (UniProt P00533); experiment: Binding affinity to human partial length EGFR L747-T751del/Sins mutant expressed in bacterial expression system assessed as residual binding level at 1 uM by Kinomescan method relative to control
Outline: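 Kinome-wide single-concentration binding screen (KINOMEscan) at 1 μM against a panel of 468 purified kinases and mutants. Read-out is relative binding of each kinase compared with control. Selectivity across the panel was summarised as an S(10) score.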

Calcium/calmodulin-dependent protein kinase kinase 1 (Homo sapiens), sequence (Q8N5S9 whole entry, looked up, the tested form may be a part): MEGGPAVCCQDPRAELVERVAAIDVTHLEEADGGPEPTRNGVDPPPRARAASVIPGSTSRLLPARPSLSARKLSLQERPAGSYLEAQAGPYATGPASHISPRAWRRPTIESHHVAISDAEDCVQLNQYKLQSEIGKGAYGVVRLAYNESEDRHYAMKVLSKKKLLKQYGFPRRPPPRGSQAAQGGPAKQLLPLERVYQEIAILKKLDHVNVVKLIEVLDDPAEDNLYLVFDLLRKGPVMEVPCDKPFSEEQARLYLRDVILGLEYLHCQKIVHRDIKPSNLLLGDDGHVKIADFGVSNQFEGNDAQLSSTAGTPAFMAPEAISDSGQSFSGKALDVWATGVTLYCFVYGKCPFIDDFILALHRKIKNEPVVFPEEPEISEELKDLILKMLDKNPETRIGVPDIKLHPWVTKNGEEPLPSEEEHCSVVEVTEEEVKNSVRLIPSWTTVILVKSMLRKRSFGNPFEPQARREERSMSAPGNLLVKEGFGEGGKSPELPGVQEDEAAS

## Cc1ccc(NC(=O)c2ccc(CN(CCN(C)C)C(=O)c3cccnc3)cc2)cc1Nc1nccc(-c2cccnc2)n1
[1]
  Activity: 92%
[2]
  Activity: 91%
[3]
  Activity: 85%
[4]
  AUC(0-inf): 115 ng·h/mL
[5]
  Activity: 85%
[6]
  Activity: 100%
[7]
  Activity: 77%
[8]
  Activity: 73%
[9]
  Activity: 94%
[10]
  Activity: 100%
[11]
  Activity: 100%
[12]
  Activity: 91%
[13]
  Activity: 97%
[14]
  GI50: > 10 µM
[15]
  Activity: 81%
[16]
  Activity: 100%
